Calls of active or inactive are those of the source. The calls are words filed in the database; no cut-off is given here.

The text below walks through data of ChEMBL document CHEMBL4024753, “Lipoyl-Homotaurine Derivative (ADM_12) Reverts Oxaliplatin-Induced Neuropathy and Reduces Cancer Cells Malignancy by Inhibiting Carbonic Anhydrase IX (CAIX)” (J Med Chem, 2017).

One experiment addresses Carbonic anhydrase 12 (Homo sapiens, UniProt O43570). The experiment in a line: Inhibition of human carbonic anhydrase 12 incubated for 15 mins prior to testing by stopped flow CO2 hydrase assay.
Experiment [1] has as its target T1, Carbonic anhydrase 9 (Homo sapiens, UniProt Q16790). The experiment in a line: Inhibition of human carbonic anhydrase 9 incubated for 15 mins prior to testing by stopped flow CO2 hydrase assay.
A short description of experiment [2]: Antioxidant activity of compound assessed as reduction in ipoxanthine/xanthine oxidase-induced superoxide anion level after 30 mins by nitro blue tetrazolium-based spectrophotometric assay. The experiment is classed as functional. An outline of the steps: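 Cell-free test with superoxide generated by a hypoxanthine–xanthine oxidase system. Nitro blue tetrazolium […] read after 30 min without or with increasing compound concentrations (up to 1000 μM).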

For the next experiment, the system named is Rattus norvegicus. Description: Antihyperalgesic activity in OXA-induced neuropathic pain Sprague-Dawley rat model assessed as reduction in response to noxious mechanical stimulus at 30 mg/kg, po after 15 to 75 mins on day 21 post induction. It is filed as functional, organism-based. Put shortly: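 Male Sprague-Dawley rats (200-250 g) given oxaliplatin 2.4 mg kg−1 ip daily in 0.5% glucose solution. On day 21, single po dose of test agent in 1% CMC vehicle. Paw-pressure test (noxious mechanical stimulus, weight tolerated) repeated over time after dosing. 12 rats per group from two experimental sets, mean ± SEM.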

The next experiment deals with Astrocyte. Description: Antioxidant activity in Sprague-Dawley rat primary cortical astrocytes assessed as inhibition of OXA-induced superoxide radical anion at 100 uM after 4 hrs by cytochrome C assay relative to control. It is filed as functional. Put shortly: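 Primary rat cortical astrocytes (5 × 10^5 cells/well) exposed to 100 μM oxaliplatin for 4 h, with or without co-incubated compound. Superoxide measured by cytochrome C assay. Absorbance in the presence of SOD subtracted as nonspecific. Mean ± SEM of three experiments versus untreated culture.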

The test system of experiment [3] is HT-29. Description: Synergistic antiproliferative activity against human HT-29 cells assessed as cell viability at 100 uM after 24 hrs in presence of 30 uM oxaliplatin by MTT assay relative to control. It is filed as functional. An outline of the steps:
(§1)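 HT-29 cells co-treated 24 h with compound at 100 μM plus oxaliplatin (1, 10, 30, 100 or 300 μM). Viability by MTT as % viable cells versus untreated control. Compared to control and to compound alone.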

Experiment [4] deals with T1, Carbonic anhydrase 9. Conditions: 100 uM.
Experiment [5] deals with T1, Carbonic anhydrase 9. Conditions: 100 uM. The source holds these as a separate data set.
The target in experiment [6] is Macrophage metalloelastase (Homo sapiens, UniProt P39900). The experiment in a line: Binding affinity to human 15N-labeled MMP-12 catalytic domain (G106 to G263 residues) expressed in Escherichia coli BL21 Gold by 1H […] NMR method. Put shortly:
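2D 1H−15N HSQC spectra of the MMP-12 catalytic domain titrated with ligand (up to 3.3 mM). Kd derived by fitting chemical shift variations of residues.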

Experiment [7] deals with HT-29. The experiment in a line: Synergistic antiproliferative activity against human HT-29 cells assessed as cell viability at 100 uM after 24 hrs in presence of 300 uM oxaliplatin by MTT assay relative to control. The experiment is classed as functional. Put shortly: as §1
For orientation: Formazan colour is commonly taken as a measure of viable cells.

Experiment [8] deals with HT-29. Description: Synergistic antiproliferative activity against human HT-29 cells assessed as cell viability at 100 uM after 24 hrs in presence of 100 uM oxaliplatin by MTT assay relative to control. The experiment is classed as functional. As to conditions: HT-29, 24 h, read-out: Activity. An outline of the steps:
as §1

The target in experiment [9] is T1, Carbonic anhydrase 9. Conditions: 100 uM. The source holds these as a separate data set.
In experiment [10] the target is T1, Carbonic anhydrase 9. Conditions: 100 uM. This is another data set of the same source.
Experiment [11] concerns the target Transient receptor potential cation channel subfamily A member 1 (Homo sapiens) (UniProt O75762). Description: Inhibition of oxaliplatin activated TRPA1 (unknown origin) expressed in CHO cells assessed as reduction in channel evoked current at 30 uM by Patch-clamp method. The experiment is classed as cell-based. Put shortly: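 CHO cells transiently transfected with wild-type TRPA1, EGFP as transfection marker. Whole-cell patch clamp 48−72 h after transfection. Voltage ramps read at +50 and −50 mV. Currents evoked by 50 μM oxaliplatin, then compound applied. n = 5 cells, unpaired Student's t test.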
(Patch clamp records ionic current or voltage across a cell membrane.)

The target in experiment [12] is T1, Carbonic anhydrase 9. As to conditions: 100 uM. This is another data set of the same source.
Experiment [13] concerns HT-29. Description: Cytotoxicity against human HT-29 cells assessed as mortality at 1 to 300 uM after 24 hrs by MTT assay relative to control. The experiment is classed as functional. An outline of the steps:
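Human colon cancer HT-29 cells incubated with increasing concentrations (1−300 μM) for 24 h; viability read by MTT test and expressed as % of viable cells relative to untreated control.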

Experiment [14] deals with HT-29. The experiment in a line: Synergistic antiproliferative activity against human HT-29 cells assessed as cell viability at 100 uM after 24 hrs in presence of 10 uM oxaliplatin by MTT assay relative to control. It is filed as functional. Put shortly: as §1
Experiment [15] relates to HT-29. Description: Synergistic antiproliferative activity against human HT-29 cells assessed as cell viability at 100 uM after 24 hrs in presence of 1 uM oxaliplatin by MTT assay relative to control. It is filed as functional. An outline of the steps:
as §1

Experiment [16] has as its system HT-29. Description: Antiproliferative activity against human HT-29 cells assessed as cell viability at 100 uM after 24 hrs by MTT assay relative to control. The experiment is classed as functional. Conditions: HT-29, 24 h, read-out: Activity. Put shortly: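 HT-29 human colon cancer cells incubated 24 h with compound (range 1−300 μM). Viability by MTT, expressed as % viable cells relative to untreated control.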

Experiment [17] concerns the target T1, Carbonic anhydrase 9. Conditions: 100 uM. This is another data set of the same source.
The target in experiment [18] is T1, Carbonic anhydrase 9. Conditions: 100 uM. The source holds these as a separate data set.

Sequence of Carbonic anhydrase 12 (O43570 whole entry): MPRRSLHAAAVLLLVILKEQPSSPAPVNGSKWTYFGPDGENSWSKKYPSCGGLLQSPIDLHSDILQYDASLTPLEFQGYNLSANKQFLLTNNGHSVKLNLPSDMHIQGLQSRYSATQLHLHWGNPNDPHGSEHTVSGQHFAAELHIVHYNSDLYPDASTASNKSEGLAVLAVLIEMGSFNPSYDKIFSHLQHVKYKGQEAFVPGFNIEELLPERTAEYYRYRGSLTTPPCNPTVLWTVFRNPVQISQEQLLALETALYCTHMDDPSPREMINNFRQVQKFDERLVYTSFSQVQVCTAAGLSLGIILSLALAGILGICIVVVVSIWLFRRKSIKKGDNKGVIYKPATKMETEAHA
Sequence of Transient receptor potential cation channel subfamily A member 1 (Homo sapiens) (O75762 whole entry): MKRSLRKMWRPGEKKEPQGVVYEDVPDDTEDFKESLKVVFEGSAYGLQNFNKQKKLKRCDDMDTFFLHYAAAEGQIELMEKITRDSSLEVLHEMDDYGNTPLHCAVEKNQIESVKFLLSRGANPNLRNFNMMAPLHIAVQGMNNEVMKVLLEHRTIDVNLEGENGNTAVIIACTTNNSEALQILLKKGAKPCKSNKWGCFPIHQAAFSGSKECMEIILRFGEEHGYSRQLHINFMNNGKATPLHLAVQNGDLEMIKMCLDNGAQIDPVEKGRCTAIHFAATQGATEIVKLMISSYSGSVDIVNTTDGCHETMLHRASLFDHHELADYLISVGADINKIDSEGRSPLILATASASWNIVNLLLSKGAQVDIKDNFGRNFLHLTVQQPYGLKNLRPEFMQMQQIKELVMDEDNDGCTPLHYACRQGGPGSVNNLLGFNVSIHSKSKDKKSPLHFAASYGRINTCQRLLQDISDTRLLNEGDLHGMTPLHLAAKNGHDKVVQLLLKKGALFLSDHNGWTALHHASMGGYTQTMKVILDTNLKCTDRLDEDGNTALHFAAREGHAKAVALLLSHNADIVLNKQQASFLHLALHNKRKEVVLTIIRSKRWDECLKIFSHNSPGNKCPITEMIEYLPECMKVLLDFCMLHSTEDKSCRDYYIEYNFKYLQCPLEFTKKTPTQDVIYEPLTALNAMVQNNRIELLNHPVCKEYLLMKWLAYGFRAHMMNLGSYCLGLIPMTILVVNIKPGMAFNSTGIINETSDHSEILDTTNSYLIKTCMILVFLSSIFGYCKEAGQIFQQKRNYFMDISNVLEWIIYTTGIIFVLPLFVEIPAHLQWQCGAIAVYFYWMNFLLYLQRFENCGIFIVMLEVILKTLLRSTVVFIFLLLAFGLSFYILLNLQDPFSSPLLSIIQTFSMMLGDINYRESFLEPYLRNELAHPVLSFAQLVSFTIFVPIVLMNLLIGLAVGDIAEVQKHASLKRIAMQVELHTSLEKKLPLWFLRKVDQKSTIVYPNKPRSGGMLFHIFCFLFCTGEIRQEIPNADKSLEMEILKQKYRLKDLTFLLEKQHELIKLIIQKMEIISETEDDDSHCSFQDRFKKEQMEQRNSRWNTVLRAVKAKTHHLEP
Sequence of Macrophage metalloelastase (P39900 whole entry, the tested form may be a part): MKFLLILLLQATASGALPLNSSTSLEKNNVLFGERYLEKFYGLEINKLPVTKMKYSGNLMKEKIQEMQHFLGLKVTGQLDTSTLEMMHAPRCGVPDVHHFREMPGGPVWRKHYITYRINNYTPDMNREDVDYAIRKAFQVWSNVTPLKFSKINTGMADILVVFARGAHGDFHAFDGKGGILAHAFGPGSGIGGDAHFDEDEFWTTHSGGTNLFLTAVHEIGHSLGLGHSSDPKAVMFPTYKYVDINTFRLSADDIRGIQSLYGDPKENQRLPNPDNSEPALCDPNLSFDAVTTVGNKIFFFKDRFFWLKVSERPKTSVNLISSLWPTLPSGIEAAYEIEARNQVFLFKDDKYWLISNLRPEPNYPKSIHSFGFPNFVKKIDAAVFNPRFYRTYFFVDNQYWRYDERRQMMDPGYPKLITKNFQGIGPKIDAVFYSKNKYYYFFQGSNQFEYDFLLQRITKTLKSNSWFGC

On to `O=S(=O)(O)/C=C/c1cc(Br)ccc1O`, for which the Ki (in general, a dissociation constant, usually derived from enzyme kinetics or from competition with a known ligand) at Carbonic anhydrase 12 stood at 4.51 µM; on Carbonic anhydrase 9 [1], 6.83 µM.
Consider `O=C(CCCCC1CCSS1)NCCCCS(=O)(=O)O` (centres undefined), for which the Activity entry in experiment [2] was “Dose-dependent effect”. For the same molecule, the result in the experiment with Rattus norvegicus was Active. Also, in the experiment with Astrocyte, the inhibition – broadly, the relative decrease from the control value, in per cent – at 100 µM stood at 75%.
Consider `O=C(CCCCC1CCSS1)NCCCS(=O)(=O)[O-].[Na+]` (centres undefined), for which the Activity in the experiment on HT-29 [3] is 71.4%; in the experiment with HT-29 [7], 48.1%; in experiment [2] it was “Dose-dependent effect”; in the experiment on HT-29 [14], 78.6%; in the experiment with HT-29 [15], 74.6%. Moreover, the inhibition entry (on Carbonic anhydrase 9 [4]; on Carbonic anhydrase 9 [5]; on Carbonic anhydrase 9 [9]; at Carbonic anhydrase 9 [10]; in experiment [11]; at Carbonic anhydrase 9 [12]) was “Active” in each case. The inhibition result at Carbonic anhydrase 9 [17] and on Carbonic anhydrase 9 [18] was “Active” in each case. Moreover, in experiment [6], the Kd (commonly the concentration at which binding is half-saturated) came out at 875 µM. The viability at 100 µM in the experiment with HT-29 [8] came out at 67.4%; with HT-29 [16], 81.3%. Further, the Ki at Carbonic anhydrase 12 is 0.727 µM; at Carbonic anhydrase 9 [1] it was 0.654 µM. In addition, in the experiment with Rattus norvegicus, the result was Active. The inhibition at 100 µM in the experiment on Astrocyte is 75%. For the same molecule, in the experiment on HT-29 [13], the mortality (as a rule, the share of the test organisms that died) is given as 20%.
On to `O=C(CCCCC1CCSS1)NCCS(=O)(=O)O` (centres undefined), for which the Activity result in [2] was “Dose-dependent effect”. The result with Rattus norvegicus was Active. Moreover, the inhibition at 100 µM with Astrocyte stood at 75%.
